The source made the active and inactive calls.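 How the source made its calls: active means relative luminescence ratio of 1.25 or more at any tested dose; inactive means ratio below 1.25 at every dose.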

This assay deals with Nuclear receptor subfamily 0 group B member 1 (Homo sapiens) (UniProt P51843). Briefly: DAX1 (NR0B1) inhibitors, reporter derepression, dose response, cell-based, luminescence, HEK293, powder samples, assay provider (AID 624302). As to conditions: HEK293 GAL4-DAX1 repression, luciferase reporter luminescence; at 100 µM; stronger effect = higher value. Put shortly: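 Test system: HEK293 with GAL4-DAX1 fusion and Gal4-tk-luc reporter; Measured by: luciferase luminescence; Controls: DMSO wells.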
Chain of Nuclear receptor subfamily 0 group B member 1 (Homo sapiens) (P51843 207-470 limits assumed): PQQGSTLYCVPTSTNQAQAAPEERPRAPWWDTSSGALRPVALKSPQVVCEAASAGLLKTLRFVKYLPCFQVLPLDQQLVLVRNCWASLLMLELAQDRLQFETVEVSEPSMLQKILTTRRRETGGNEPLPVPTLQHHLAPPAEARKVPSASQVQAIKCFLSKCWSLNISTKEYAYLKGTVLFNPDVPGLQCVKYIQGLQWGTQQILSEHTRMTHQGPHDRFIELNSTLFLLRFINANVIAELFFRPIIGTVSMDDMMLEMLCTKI
`COc1cccc(C(=O)Nc2ccc3c(c2)OCO3)c1`: the relative luminescence ratio is 0.16 (inactive).

With `Cc1occc1C(=O)Nc1ccc2c(c1)OCO2`, the relative luminescence ratio was 0.21 (inactive).

With `COc1ccc(OC)c(C(C)NC(=O)c2c(F)cccc2Cl)c1` (centres undefined), the relative luminescence ratio was 0.51 (inactive).

`Cn1c(=O)n(C)c2cc(C(=O)Nc3ccc4c(c3)OCO4)ccc21`: the relative luminescence ratio is 1.77.

`CSc1ccccc1C(=O)Nc1ccc2c(c1)OCO2`: the relative luminescence ratio is 0.41 (inactive).

In the case of `COc1ccc(OC)c(C(C)NC(=O)c2ccccc2F)c1` (centres undefined), the relative luminescence ratio was 0.39 (inactive).

Take `COc1ccc(OC)c(C(C)NC(=O)c2ccc(F)cc2)c1` (centres undefined): the relative luminescence ratio is 0.33 (inactive).

On to `COc1ccc(OC)c(C(C)NC(=O)c2ccc(C(C)(C)C)cc2)c1` (centres undefined), for which the relative luminescence ratio was 0.1 (inactive).

Take `O=C(Nc1ccc2c(c1)OCO2)c1ccc(C2SCC(=O)N2Cc2ccccc2)cc1` (centres undefined): the relative luminescence ratio is 0.01 (inactive).

Regarding `COc1ccc(OC)c(C(C)NC(=O)c2ccc(Cl)cc2)c1` (centres undefined), the relative luminescence ratio is 0.3 (inactive).

Regarding `COc1cccc(C(=O)NC(C)c2cc(OC)ccc2OC)c1` (centres undefined), the relative luminescence ratio was 0.3 (inactive).

Regarding `CN(C)c1cccc(C(=O)Nc2ccc3c(c2)OCCO3)c1`, the relative luminescence ratio is 0.05 (inactive).

For the compound `COc1ccc(OC)c(C(C)NC(=O)c2cccc(C)c2)c1` (centres undefined), the relative luminescence ratio is 0.23 (inactive).

On to `COc1ccc(OC)c(C(C)NC(=O)c2cccc(F)c2)c1` (centres undefined), for which the relative luminescence ratio is 0.63 (inactive).

For `O=C(Nc1ccc2c(c1)OCO2)c1ccc(C2SCC(=O)N2Cc2ccco2)cc1` (centres undefined), the relative luminescence ratio was 0.01 (inactive).

As to `Cn1c(=O)n(C)c2cc(C(=O)Nc3ccc4c(c3)OCCO4)ccc21`, the relative luminescence ratio is 2.25.

In the case of `COc1ccc(OC)c(C(C)NC(=O)c2ccccc2Cl)c1` (centres undefined), the relative luminescence ratio is 0.39 (inactive).

`Cc1cc(C(=O)Nc2ccc3c(c2)OCO3)cs1`: the relative luminescence ratio was 0.26 (inactive).

As to `COc1ccc(OC)c(C(C)NC(=O)c2ccccc2C)c1` (centres undefined), the relative luminescence ratio is 0.42 (inactive).

As to `COc1ccc(OC)c(C(C)NC(=O)c2ccc3c(c2)OCCO3)c1` (centres undefined), the relative luminescence ratio is 0.31 (inactive).

`O=C(Nc1ccc2c(c1)OCCO2)c1ccc2ccccc2c1`: the relative luminescence ratio is 0.02 (inactive).

Consider `COc1cccc(C(=O)Nc2ccc3c(c2)OCCO3)c1`, for which the relative luminescence ratio is 0.02 (inactive).

For the compound `CSc1ccccc1C(=O)Nc1ccc2c(c1)OCCO2`, the relative luminescence ratio is 0.51 (inactive).

For `COc1ccc(OC)c(C(C)NC(=O)c2ccc(C)cc2)c1` (centres undefined), the relative luminescence ratio is 0.38 (inactive).

Consider `O=C(Nc1ccc2c(c1)OCO2)c1ccc2ccccc2c1`, for which the relative luminescence ratio was 0.02 (inactive).

Consider `O=C(Nc1ccc2c(c1)OCO2)c1cccs1`, for which the relative luminescence ratio was 0.38 (inactive).

In the case of `COc1ccc(OC)c(C(C)NC(=O)c2cccc3ccccc23)c1` (centres undefined), the relative luminescence ratio was 0.01 (inactive).

`COc1ccc(OC)c(C(C)NC(=O)c2ccccc2)c1` (centres undefined): the relative luminescence ratio is 0.46 (inactive).

For the compound `O=C(Cc1cccs1)Nc1ccc2c(c1)OCO2`, the relative luminescence ratio was 0.62 (inactive).

Source of the values: PubChem BioAssay AID624302 (The Scripps Research Institute Molecular Screening Center, 2012).
